Laboratory results published in ChEMBL document CHEMBL4665627 (Eur J Med Chem, 2019).
Converted amounts (≈) assume the structure as drawn.

Key:
[1] = system: Pseudomonas aeruginosa; assay: Antibacterial activity against Pseudomonas aeruginosa assessed as inhibition of bacterial growth after 24 hrs by CLSI protocol based two fold serial dilution method; assay type: functional
In short: (§1)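 Two-fold serial broth dilution in 96-well plates following CLSI; MIC (mM) taken as the lowest concentration giving complete growth inhibition; MIC values from three independent experiments.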

[2] = system: Candida albicans; assay: Antifungal activity against Candida albicans ATCC 90023 assessed as inhibition of fungal growth after 24 hrs by CLSI protocol based two fold serial dilution method; assay type: functional; in short: as §1
[3] = system: Escherichia coli; assay: Antibacterial activity against Escherichia coli ATCC 25922 assessed as inhibition of bacterial growth after 24 hrs by CLSI protocol based two fold serial dilution method; assay type: functional; in short: as §1
[4] = system: Acinetobacter baumannii; assay: Antibacterial activity against Acinetobacter baumannii assessed as inhibition of bacterial growth after 24 hrs by CLSI protocol based two fold serial dilution method; assay type: functional; in short: as §1
[5] = system: Staphylococcus aureus; assay: Antibacterial activity against Staphylococcus aureus assessed as inhibition of bacterial growth after 24 hrs by CLSI protocol based two fold serial dilution method; assay type: functional; in short: as §1
[6] = system: Staphylococcus aureus; assay: Antibacterial activity against Staphylococcus aureus ATCC 29213 assessed as inhibition of bacterial growth after 24 hrs by CLSI protocol based two fold serial dilution method; assay type: functional
[7] = system: Saccharomyces cerevisiae; assay: Inhibition of Saccharomyces cerevisiae CGMCC 2.145 chitin synthase at 300 ug/ml using GlcNAc and UDP-GlcNAc as substrate incubated for 60 mins by microplate reader analysis relative to control; details: dose 300.0 µg/ml
In short: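 Chitin synthase inhibition ratio measured at 300 µg/mL test compound, relative to untreated control.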

[8] = system: Candida tropicalis; assay: Antifungal activity against Candida tropicalis assessed as inhibition of fungal growth after 24 hrs by CLSI protocol based two fold serial dilution method; assay type: functional; in short: as §1
[9] = system: Klebsiella pneumoniae; assay: Antibacterial activity against Klebsiella pneumoniae assessed as inhibition of bacterial growth after 24 hrs by CLSI protocol based two fold serial dilution method; assay type: functional; in short: as §1
[10] = system: Escherichia coli; assay: Antibacterial activity against Escherichia coli assessed as inhibition of bacterial growth after 24 hrs by CLSI protocol based two fold serial dilution method; assay type: functional; in short: as §1
[11] = system: Staphylococcus aureus; assay: Antibacterial activity against methicillin-resistant Staphylococcus aureus N315 assessed as inhibition of bacterial growth after 24 hrs by CLSI protocol based two fold serial dilution method; assay type: functional
[12] = system: Staphylococcus aureus; assay: Antibacterial activity against Staphylococcus aureus ATCC 25923 assessed as inhibition of bacterial growth after 24 hrs by CLSI protocol based two fold serial dilution method; assay type: functional; in short: as §1
[13] = system: Pseudomonas aeruginosa; assay: Antibacterial activity against Pseudomonas aeruginosa ATCC 27853 assessed as inhibition of bacterial growth after 24 hrs by CLSI protocol based two fold serial dilution method; assay type: functional; in short: as §1
[14] = system: Candida parapsilosis; assay: Antifungal activity against Candida parapsilosis ATCC 22019 assessed as inhibition of fungal growth after 24 hrs by CLSI protocol based two fold serial dilution method; assay type: functional; details: Lodderomyces parapsilosis; in short: as §1
[15] = system: Aspergillus fumigatus; assay: Antifungal activity against Aspergillus fumigatus assessed as inhibition of fungal growth after 24 hrs by CLSI protocol based two fold serial dilution method; assay type: functional; in short: as §1
[16] = system: Enterococcus faecalis; assay: Antibacterial activity against Enterococcus faecalis assessed as inhibition of bacterial growth after 24 hrs by CLSI protocol based two fold serial dilution method; assay type: functional; in short: as §1
[17] = system: Candida albicans; assay: Antifungal activity against Candida albicans assessed as inhibition of fungal growth after 24 hrs by CLSI protocol based two fold serial dilution method; assay type: functional; in short: as §1

SMILES | MIC [1] [µM] | MIC [2] [µM] | MIC [3] [µM] | MIC [4] [µM] | MIC [5] [µM] | MIC [6] [µM] | inhibition [7] [%] | MIC [8] [µM] | MIC [9] [µM] | MIC [10] [µM] | MIC [11] [µM] | MIC [12] [µM] | MIC [13] [µM] | MIC [14] [µM] | MIC [15] [µM] | MIC [16] [µM] | MIC [17] [µM]
CCN(CC)C(=O)CN1CCN(c2cc3c(cc2F)c(=O)c(-c2csc(N)n2)cn3CC)CC1 | 132 (≈ 64.2 µg/mL) | 66 (≈ 32.1 µg/mL) | 66 (≈ 32.1 µg/mL) | 16 (≈ 7.79 µg/mL) | 137 (≈ 66.7 µg/mL) | 66 (≈ 32.1 µg/mL) | 49.1 | 132 (≈ 64.2 µg/mL) | 263 (≈ 128 µg/mL) | 66 (≈ 32.1 µg/mL) | 66 (≈ 32.1 µg/mL) | 16 (≈ 7.79 µg/mL) | 132 (≈ 64.2 µg/mL) | 132 (≈ 64.2 µg/mL) | 66 (≈ 32.1 µg/mL) | 132 (≈ 64.2 µg/mL) | 66 (≈ 32.1 µg/mL)
CCn1cc(-c2csc(N)n2)c(=O)c2cc(F)c(N3CCN(CCO)CC3)cc21 | 77 (≈ 32.1 µg/mL) | 153 (≈ 63.9 µg/mL) | 153 (≈ 63.9 µg/mL) | 153 (≈ 63.9 µg/mL) | 153 (≈ 63.9 µg/mL) | 153 (≈ 63.9 µg/mL) | 48.3 | 153 (≈ 63.9 µg/mL) | 19 (≈ 7.93 µg/mL) | 153 (≈ 63.9 µg/mL) | 153 (≈ 63.9 µg/mL) | 77 (≈ 32.1 µg/mL) | 38 (≈ 15.9 µg/mL) | 77 (≈ 32.1 µg/mL) | 153 (≈ 63.9 µg/mL) | 38 (≈ 15.9 µg/mL) | 153 (≈ 63.9 µg/mL)
CCn1cc(-c2csc(N)n2)c(=O)c2cc(N3CCNCC3)c(Cl)cc21 | 41 (≈ 16 µg/mL) | 164 (≈ 63.9 µg/mL) | 164 (≈ 63.9 µg/mL) | 1320 (≈ 513 µg/mL) | 82 (≈ 32 µg/mL) | 329 (≈ 128 µg/mL) |  | 329 (≈ 128 µg/mL) | 164 (≈ 63.9 µg/mL) | 329 (≈ 128 µg/mL) | 658 (≈ 257 µg/mL) | 82 (≈ 32 µg/mL) | 658 (≈ 257 µg/mL) | 1320 (≈ 513 µg/mL) | 164 (≈ 63.9 µg/mL) | 329 (≈ 128 µg/mL) | 329 (≈ 128 µg/mL)
CCN1CCN(c2cc3c(cc2F)c(=O)c(-c2csc(N)n2)cn3CC)CC1 | 319 (≈ 128 µg/mL) | 319 (≈ 128 µg/mL) | 160 (≈ 64.2 µg/mL) | 319 (≈ 128 µg/mL) | 319 (≈ 128 µg/mL) | 638 (≈ 256 µg/mL) |  | 40 (≈ 16.1 µg/mL) | 160 (≈ 64.2 µg/mL) | 319 (≈ 128 µg/mL) | 319 (≈ 128 µg/mL) | 80 (≈ 32.1 µg/mL) | 160 (≈ 64.2 µg/mL) | 80 (≈ 32.1 µg/mL) | 160 (≈ 64.2 µg/mL) | 319 (≈ 128 µg/mL) | 319 (≈ 128 µg/mL)
C=CCN1CCN(c2cc3c(cc2F)c(=O)c(-c2csc(N)n2)cn3CC)CC1 | 155 (≈ 64.1 µg/mL) | 77 (≈ 31.8 µg/mL) | 155 (≈ 64.1 µg/mL) | 77 (≈ 31.8 µg/mL) | 155 (≈ 64.1 µg/mL) | 39 (≈ 16.1 µg/mL) |  | 155 (≈ 64.1 µg/mL) | 77 (≈ 31.8 µg/mL) | 77 (≈ 31.8 µg/mL) | 78 (≈ 32.3 µg/mL) | 19 (≈ 7.86 µg/mL) | 155 (≈ 64.1 µg/mL) | 155 (≈ 64.1 µg/mL) | 77 (≈ 31.8 µg/mL) | 155 (≈ 64.1 µg/mL) | 77 (≈ 31.8 µg/mL)
CCOC(=O)CN1CCN(c2cc3c(=O)c(-c4csc(N)n4)cn(CC)c3cc2Cl)CC1 | 269 (≈ 128 µg/mL) | 67 (≈ 31.9 µg/mL) | 1080 (≈ 513 µg/mL) | 135 (≈ 64.3 µg/mL) | 135 (≈ 64.3 µg/mL) | 539 (≈ 257 µg/mL) |  | 135 (≈ 64.3 µg/mL) | 67 (≈ 31.9 µg/mL) | 269 (≈ 128 µg/mL) | 67 (≈ 31.9 µg/mL) | 135 (≈ 64.3 µg/mL) | 269 (≈ 128 µg/mL) | 135 (≈ 64.3 µg/mL) | 539 (≈ 257 µg/mL) | 539 (≈ 257 µg/mL) | 269 (≈ 128 µg/mL)
CCCN1CCN(c2cc3c(cc2F)c(=O)c(-c2csc(N)n2)cn3CC)CC1 | 617 (≈ 256 µg/mL) | 308 (≈ 128 µg/mL) | 308 (≈ 128 µg/mL) | 154 (≈ 64 µg/mL) | 308 (≈ 128 µg/mL) | 617 (≈ 256 µg/mL) |  | 308 (≈ 128 µg/mL) | 154 (≈ 64 µg/mL) | 308 (≈ 128 µg/mL) | 308 (≈ 128 µg/mL) | 154 (≈ 64 µg/mL) | 154 (≈ 64 µg/mL) | 308 (≈ 128 µg/mL) | 154 (≈ 64 µg/mL) | 154 (≈ 64 µg/mL) | 308 (≈ 128 µg/mL)
CCn1cc(-c2csc(N)n2)c(=O)c2cc(F)c(N3CCN(CC(C)=O)CC3)cc21 | 597 (≈ 256 µg/mL) | 37 (≈ 15.9 µg/mL) | 298 (≈ 128 µg/mL) | 298 (≈ 128 µg/mL) | 37 (≈ 15.9 µg/mL) | 298 (≈ 128 µg/mL) |  | 298 (≈ 128 µg/mL) | 37 (≈ 15.9 µg/mL) | 597 (≈ 256 µg/mL) | 298 (≈ 128 µg/mL) | 19 (≈ 8.16 µg/mL) | 149 (≈ 64 µg/mL) | 298 (≈ 128 µg/mL) | 597 (≈ 256 µg/mL) | 149 (≈ 64 µg/mL) | 597 (≈ 256 µg/mL)
